In ChEMBL document CHEMBL5634209, “Computational design, synthesis, and assessment of 3-(4-(4-(1,3,4-oxadiazol-2-yl)-1H-imidazol-2-yl)phenyl)-1,2,4-oxadiazole derivatives as effective epidermal growth factor receptor inhibitors: a prospective strategy for anticancer therapy” (RSC Med Chem, 2024):

Columns and labels:
HepG2 [1] = assay: Induction of cell cycle arrest in human HepG2 cells assessed as accumulation of cell debris at […] incubated for 24 hrs by propidium iodide staining based flow cytometry (reference value: 0.12%); format: functional; settings: dose 0.22 µM
HepG2 [2] = assay: Induction of apoptosis in human HepG2 cells assessed as early apoptotic cells at […] incubated for 24 hrs by AnnexinV-FITC/PI staining based flow cytometry (reference value: 2.91%); format: functional; settings: dose 0.22 µM
HepG2 [3] = assay: Induction of apoptosis in human HepG2 cells assessed as necrotic cells at 0.11 uM incubated for 24 hrs by AnnexinV-FITC/PI staining based flow cytometry (reference value: 0.12%); format: functional
HepG2 [4] = assay: Induction of apoptosis in human HepG2 cells assessed as late apoptotic cells at […] incubated for 24 hrs by AnnexinV-FITC/PI staining based flow cytometry (reference value: 0.032%); format: functional; settings: dose 0.22 µM
HepG2 [5] = assay: Induction of cell cycle arrest in human HepG2 cells assessed as accumulation of cells at G0/G1 phase at […] incubated for 24 hrs by propidium iodide staining based flow cytometry (reference value: 35.61%); format: functional; settings: dose 0.22 µM
HepG2 [6] = assay: Induction of cell cycle arrest in human HepG2 cells assessed as accumulation of cell debris at 0.44 uM incubated for 24 hrs by propidium iodide staining based flow cytometry (reference value: 0.12%); format: functional
In short: (§1)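 HepG2 cells were seeded, incubated overnight at 37 °C and, at 70–80% confluence, treated 24 h with 0.11, 0.22 or 0.44 µM in fresh medium; untreated cells served as control. Cells were then digested, washed in PBS and fixed in pre-cooled 75% ethanol at 4 °C for over 18 h. Staining used propidium iodide 50 µg/mL plus RNase 50 µg/mL for 30 min at 37 °C, and DNA content was read by flow cytometry.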

[7] = Selectivity index, ratio of IC50 for cytotoxicity against African green monkey Vero cells to IC50 for antiproliferative activity against human PC-3 cells; format: toxicity, cell-based; settings: Vero cells versus PC-3 cells, read-out: Ratio IC50
[8] = molecular target: Epidermal growth factor receptor (Homo sapiens, UniProt P00533); assay: Inhibition of wild type EGFR (unknown origin) incubated for 40 mins by Kinase Glo Max reagent based luminescence analysis
Chain of Epidermal growth factor receptor (Homo sapiens, UniProt P00533) (P00533 whole entry): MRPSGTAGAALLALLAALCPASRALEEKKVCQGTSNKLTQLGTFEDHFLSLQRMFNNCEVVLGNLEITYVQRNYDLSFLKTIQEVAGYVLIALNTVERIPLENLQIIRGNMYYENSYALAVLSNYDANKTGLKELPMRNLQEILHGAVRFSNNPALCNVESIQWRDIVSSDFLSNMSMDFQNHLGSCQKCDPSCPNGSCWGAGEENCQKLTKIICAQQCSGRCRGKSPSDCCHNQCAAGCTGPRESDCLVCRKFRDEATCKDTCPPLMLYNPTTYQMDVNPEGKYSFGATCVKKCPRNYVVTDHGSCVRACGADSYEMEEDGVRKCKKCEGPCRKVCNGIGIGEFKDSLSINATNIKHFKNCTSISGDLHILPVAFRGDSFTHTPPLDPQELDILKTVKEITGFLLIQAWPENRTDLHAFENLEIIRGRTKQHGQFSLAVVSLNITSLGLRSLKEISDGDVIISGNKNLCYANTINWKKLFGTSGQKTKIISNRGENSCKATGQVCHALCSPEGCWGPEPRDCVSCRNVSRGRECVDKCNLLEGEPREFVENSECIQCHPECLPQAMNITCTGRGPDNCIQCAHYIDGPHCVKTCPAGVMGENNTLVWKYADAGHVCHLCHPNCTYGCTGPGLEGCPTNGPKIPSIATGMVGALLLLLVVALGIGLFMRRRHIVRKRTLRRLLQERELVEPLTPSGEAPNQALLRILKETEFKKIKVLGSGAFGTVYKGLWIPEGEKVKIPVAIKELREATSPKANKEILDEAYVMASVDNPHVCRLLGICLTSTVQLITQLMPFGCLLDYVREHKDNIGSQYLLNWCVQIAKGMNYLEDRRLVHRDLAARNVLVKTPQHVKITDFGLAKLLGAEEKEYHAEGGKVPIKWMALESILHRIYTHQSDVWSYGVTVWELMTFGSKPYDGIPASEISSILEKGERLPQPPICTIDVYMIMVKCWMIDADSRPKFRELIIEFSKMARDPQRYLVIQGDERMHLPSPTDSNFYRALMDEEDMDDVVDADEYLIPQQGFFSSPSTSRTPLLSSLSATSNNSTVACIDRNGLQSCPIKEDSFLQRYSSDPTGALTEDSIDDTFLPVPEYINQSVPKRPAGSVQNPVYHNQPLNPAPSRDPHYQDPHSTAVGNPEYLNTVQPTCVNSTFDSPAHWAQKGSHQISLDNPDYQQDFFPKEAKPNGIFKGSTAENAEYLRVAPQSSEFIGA

HepG2 [9] = assay: Induction of apoptosis in human HepG2 cells assessed as viable cells at 0.11 uM incubated for 24 hrs by AnnexinV-FITC/PI staining based flow cytometry (reference value: 96.94%); format: functional; settings: read-out: Activity
PC-3 = assay: Antiproliferative activity against human PC-3 cells assessed as reduction in cell viability measured after 48 hrs by MTT assay; format: functional, cell-based; settings: PC-3, 48 h
In short: (§2)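 Cells were grown at 37 °C in 5% CO2 in medium with 10% FBS: RPMI-1640 for A549, DU-145 and HepG2, and DMEM/F12 for PC-3. They were seeded at 5×10^3/well. At 70–80% confluence they were exposed to a concentration range diluted from a 60 mM DMSO stock for 48 h at 37 °C, with 0.1% DMSO as vehicle. MTT 5 mg/mL stock was added for 4 h, formazan dissolved in DMSO, A570 read, and % inhibition calculated against control. IC50 was taken from the concentration series.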

[10] = Selectivity index, ratio of IC50 for cytotoxicity against African green monkey Vero cells to IC50 for antiproliferative activity against human A549 cells; format: toxicity, cell-based; settings: Vero cells versus A549 cells, read-out: Ratio IC50
[11] = Selectivity index, ratio of IC50 for cytotoxicity against African green monkey Vero cells to IC50 for antiproliferative activity against human HepG2 cells; format: toxicity, cell-based; settings: Vero cells versus HepG2 cells, read-out: Ratio IC50
HepG2 [12] = assay: Induction of apoptosis in human HepG2 cells assessed as viable cells at […] incubated for 24 hrs by AnnexinV-FITC/PI staining based flow cytometry (reference value: 96.94%); format: functional; settings: dose 0.22 µM, read-out: Activity
HepG2 [13] = assay: Induction of apoptosis in human HepG2 cells assessed as late apoptotic cells at 0.44 uM incubated for 24 hrs by AnnexinV-FITC/PI staining based flow cytometry (reference value: 0.032%); format: functional
HepG2 [14] = assay: Induction of cell cycle arrest in human HepG2 cells assessed as accumulation of cells at G2/M phase at 0.11 uM incubated for 24 hrs by propidium iodide staining based flow cytometry (reference value: 18.81%); format: functional; in short: as §1
HepG2 [15] = assay: Induction of cell cycle arrest in human HepG2 cells assessed as accumulation of cells at G2/M phase at 0.44 uM incubated for 24 hrs by propidium iodide staining based flow cytometry (reference value: 18.81%); format: functional; in short: as §1
HepG2 [16] = assay: Induction of cell cycle arrest in human HepG2 cells assessed as accumulation of cells at S phase at […] incubated for 24 hrs by propidium iodide staining based flow cytometry (reference value: 46.98%); format: functional; settings: dose 0.22 µM
[17] = Selectivity index, ratio of IC50 for cytotoxicity against African green monkey Vero cells to IC50 for antiproliferative activity against human DU-145 cells; format: toxicity, cell-based; settings: Vero cells versus DU-145 cells, read-out: Ratio IC50
[18] = Cytotoxicity against African green monkey Vero cells assessed as reduction in cell viability measured after 48 hrs by MTT assay; format: toxicity, cell-based; settings: African green monkey (Chlorocebus sabaeus)
[19] = molecular target: Epidermal growth factor receptor (Homo sapiens, UniProt P00533, T790M); assay: Inhibition of EGFR T790M mutant (unknown origin) incubated for 40 mins by Kinase Glo Max reagent based luminescence analysis
Chain of Epidermal growth factor receptor (Homo sapiens, UniProt P00533, T790M) (P00533 25-1210 T790M limits assumed): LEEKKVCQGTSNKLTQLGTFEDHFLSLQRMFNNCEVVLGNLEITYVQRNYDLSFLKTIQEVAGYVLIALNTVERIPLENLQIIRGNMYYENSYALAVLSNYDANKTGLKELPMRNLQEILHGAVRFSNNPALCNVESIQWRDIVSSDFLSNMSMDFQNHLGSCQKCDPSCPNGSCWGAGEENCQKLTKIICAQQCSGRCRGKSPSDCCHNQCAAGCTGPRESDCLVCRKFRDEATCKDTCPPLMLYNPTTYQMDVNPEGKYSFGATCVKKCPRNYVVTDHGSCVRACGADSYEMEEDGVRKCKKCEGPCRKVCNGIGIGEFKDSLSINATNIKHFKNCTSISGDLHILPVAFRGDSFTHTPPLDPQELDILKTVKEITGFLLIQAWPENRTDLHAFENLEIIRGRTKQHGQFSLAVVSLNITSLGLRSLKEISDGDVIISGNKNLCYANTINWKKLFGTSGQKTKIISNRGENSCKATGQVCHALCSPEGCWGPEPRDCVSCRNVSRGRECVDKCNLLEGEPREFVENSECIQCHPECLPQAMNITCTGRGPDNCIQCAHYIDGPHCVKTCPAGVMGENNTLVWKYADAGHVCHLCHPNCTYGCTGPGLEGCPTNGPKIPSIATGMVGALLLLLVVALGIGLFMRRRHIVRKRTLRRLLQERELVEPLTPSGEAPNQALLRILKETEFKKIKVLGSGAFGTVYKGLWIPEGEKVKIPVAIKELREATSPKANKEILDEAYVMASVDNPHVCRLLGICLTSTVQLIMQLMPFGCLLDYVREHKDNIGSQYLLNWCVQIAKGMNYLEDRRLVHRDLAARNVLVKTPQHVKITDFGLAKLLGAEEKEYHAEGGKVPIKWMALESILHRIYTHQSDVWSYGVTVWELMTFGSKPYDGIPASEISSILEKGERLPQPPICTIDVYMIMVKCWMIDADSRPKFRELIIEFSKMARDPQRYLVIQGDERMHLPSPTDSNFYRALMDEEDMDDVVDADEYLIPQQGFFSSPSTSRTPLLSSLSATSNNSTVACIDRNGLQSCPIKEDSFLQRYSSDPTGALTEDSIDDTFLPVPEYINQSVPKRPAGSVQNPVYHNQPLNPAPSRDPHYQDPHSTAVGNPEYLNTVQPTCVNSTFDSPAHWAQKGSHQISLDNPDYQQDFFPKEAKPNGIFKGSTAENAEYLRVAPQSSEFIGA

DU-145 = assay: Antiproliferative activity against human DU-145 cells assessed as reduction in cell viability measured after 48 hrs by MTT assay; format: functional, cell-based; settings: DU-145, 48 h; in short: as §2
HepG2 [20] = assay: Induction of cell cycle arrest in human HepG2 cells assessed as accumulation of cell debris at 0.11 uM incubated for 24 hrs by propidium iodide staining based flow cytometry (reference value: 0.12%); format: functional; in short: as §1
HepG2 [21] = assay: Antiproliferative activity against human HepG2 cells assessed as reduction in cell viability measured after 48 hrs by MTT assay; format: functional, cell-based; settings: HepG2, 48 h; in short: as §2
HepG2 [22] = assay: Induction of apoptosis in human HepG2 cells assessed as necrotic cells at 0.44 uM incubated for 24 hrs by AnnexinV-FITC/PI staining based flow cytometry (reference value: 0.12%); format: functional
HepG2 [23] = assay: Induction of apoptosis in human HepG2 cells assessed as late apoptotic cells at 0.11 uM incubated for 24 hrs by AnnexinV-FITC/PI staining based flow cytometry (reference value: 0.032%); format: functional
A549 = assay: Antiproliferative activity against human A549 cells assessed as reduction in cell viability measured after 48 hrs by MTT assay; format: functional, cell-based; settings: A549, 48 h; in short: as §2
HepG2 [24] = assay: Induction of apoptosis in human HepG2 cells assessed as early apoptotic cells at 0.44 uM incubated for 24 hrs by AnnexinV-FITC/PI staining based flow cytometry (reference value: 2.91%); format: functional
HepG2 [25] = assay: Induction of cell cycle arrest in human HepG2 cells assessed as accumulation of cells at G0/G1 phase at 0.11 uM incubated for 24 hrs by propidium iodide staining based flow cytometry (reference value: 35.61%); format: functional; in short: as §1
HepG2 [26] = assay: Induction of apoptosis in human HepG2 cells assessed as necrotic cells at […] incubated for 24 hrs by AnnexinV-FITC/PI staining based flow cytometry (reference value: 0.12%); format: functional; settings: dose 0.22 µM
HepG2 [27] = assay: Induction of cell cycle arrest in human HepG2 cells assessed as accumulation of cells at G2/M phase at […] incubated for 24 hrs by propidium iodide staining based flow cytometry (reference value: 18.81%); format: functional; settings: dose 0.22 µM
HepG2 [28] = assay: Induction of cell cycle arrest in human HepG2 cells assessed as accumulation of cells at S phase at 0.44 uM incubated for 24 hrs by propidium iodide staining based flow cytometry (reference value: 46.98%); format: functional; in short: as §1
HepG2 [29] = assay: Induction of cell cycle arrest in human HepG2 cells assessed as accumulation of cells at S phase at 0.11 uM incubated for 24 hrs by propidium iodide staining based flow cytometry (reference value: 46.98%); format: functional; in short: as §1
HepG2 [30] = assay: Induction of apoptosis in human HepG2 cells assessed as viable cells at 0.44 uM incubated for 24 hrs by AnnexinV-FITC/PI staining based flow cytometry (reference value: 96.94%); format: functional; settings: read-out: Activity
HepG2 [31] = assay: Induction of apoptosis in human HepG2 cells assessed as early apoptotic cells at 0.11 uM incubated for 24 hrs by AnnexinV-FITC/PI staining based flow cytometry (reference value: 2.91%); format: functional
HepG2 [32] = assay: Induction of cell cycle arrest in human HepG2 cells assessed as accumulation of cells at G0/G1 phase at 0.44 uM incubated for 24 hrs by propidium iodide staining based flow cytometry (reference value: 35.61%); format: functional; in short: as §1

With COc1cc(-c2nc(-c3ccc(-c4nc(-c5nnc(-c6ccncc6)o5)c[nH]4)cc3)no2)cc(OC)c1OC the Activity (HepG2 [1]) was 6.72%, the Activity (HepG2 [2]) was 12.33% and the Activity (HepG2 [3]) was 0.14%. The Activity (HepG2 [4]) was 21.78%, the Activity (HepG2 [5]) was 36.01% and the Activity (HepG2 [6]) was 41.32%. It also gave a selectivity ratio [7] of 117, an IC50 [8] of 0.102 µM and a viability at 0.11 µM (HepG2 [9]) of 79.6%. For the same compound, the IC50 (PC-3) was 0.12 µM, the selectivity ratio [10] was 108 and the selectivity ratio [11] was 127. For the same compound, the viability at […] (HepG2 [12]) was 65.4%, the Activity (HepG2 [13]) was 27.92% and the Activity (HepG2 [14]) was 23.99%. For the same compound, the Activity (HepG2 [15]) was 47.32%, the Activity (HepG2 [16]) was 31.16% and the selectivity ratio [17] was 32.5. The IC50 at 48 h [18] was greater than 14 µM, the IC50 [19] was 1.09 µM and the IC50 (DU-145) was 0.43 µM. For the same compound, the Activity (HepG2 [20]) was 0.71%, the IC50 (HepG2 [21]) was 0.11 µM and the Activity (HepG2 [22]) was 0.563%. For the same compound, the Activity (HepG2 [23]) was 8.96%, the IC50 (A549) was 0.13 µM and the Activity (HepG2 [24]) was 18.23%. It also gave an Activity (HepG2 [25]) of 37.51%, an Activity (HepG2 [26]) of 0.456% and an Activity (HepG2 [27]) of 34.03%. For the same compound, the Activity (HepG2 [28]) was 19.22%, the Activity (HepG2 [29]) was 38.98% and the viability at 0.44 µM (HepG2 [30]) was 53.3%. It also gave an Activity (HepG2 [31]) of 11.32% and an Activity (HepG2 [32]) of 35.02%.
